Assay outcomes (PubChem)
Hits are enriched below; roughly 3.7% of the tested compounds scored in any of these assays.
KCNK3 inh – human KCNK3 channel inhibition, primary screen | CHO-KCNK3 thallium flux, FluxOR fluorescence; stronger effect = lower value | actives 0.84% (n = 340,000) | B-score at 10 µM | O14649;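 active = B-score under library mean minus 4 SD, starting fluorescence ratio at most library mean plus 5 SD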;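 also: more negative B-score means stronger inhibition of thallium flux through KCNK3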
Target sequence (O14649 whole entry, looked up): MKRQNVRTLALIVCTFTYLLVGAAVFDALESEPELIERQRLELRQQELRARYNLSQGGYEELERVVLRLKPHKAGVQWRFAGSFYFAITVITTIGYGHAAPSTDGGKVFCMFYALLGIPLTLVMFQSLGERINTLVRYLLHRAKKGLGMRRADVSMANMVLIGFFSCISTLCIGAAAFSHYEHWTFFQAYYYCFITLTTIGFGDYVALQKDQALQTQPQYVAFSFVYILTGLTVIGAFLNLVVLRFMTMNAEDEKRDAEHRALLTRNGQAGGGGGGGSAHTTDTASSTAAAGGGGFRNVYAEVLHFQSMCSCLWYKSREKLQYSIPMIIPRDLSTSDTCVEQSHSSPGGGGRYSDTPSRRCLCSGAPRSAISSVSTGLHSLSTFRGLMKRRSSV
KCNQ1 act – potentiators or activators of human KCNQ1 potassium channel; P51787; CHO-K1 KCNQ1, thallium flux FluxOR fluorescence; stronger effect = higher value; B-score at 10 µM; actives 0.35% (n = 310,000);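 active = fluorescence ratio B-score, a plate-corrected score, at least three library SD, with initial intensity B-score within 5 SD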
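Test system: CHO-K1 cells stably expressing KCNQ1 / Medium: assay buffer / Also added: depolarizing K+/Tl+ stimulus, K2SO4 and Tl2SO4 each 12.5 mM in 5x stock / Incubation: 90 min dye loading and 20 min compound exposure, both at room temperature / Signal: thallium influx via FluxOR fluorescence, kinetic imaging / Evaluation: B score of baseline-normalized fluorescence ratio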
hERG rescue – compounds protecting human hERG from proarrhythmic drug block; Q12809; CHO-hERG, FluxOR thallium flux, dofetilide IC70 present; activation (rescue from dofetilide block), less the hit threshold, % at 10 µM; actives 0.51% (n = 310,000);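 active = activation above the mean of controls blocked by dofetilide plus 5 SD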;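 also: thallium influx through hERG after potassium depolarization seen as dye fluorescence rise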
KCNQ1 block – blocks the human KCNQ1 potassium channel | CHO-K1 KCNQ1, FluxOR thallium flux fluorescence; stronger effect = higher value | B-score at 10 µM | actives 1.3% (n = 310,000) | AID 2642;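 active = compounds whose thallium flux B-score, printed positive for inhibition, exceeds three library SD while starting fluorescence stays within three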;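 also: channel opened by potassium depolarization with thallium stimulus after 20 min compound exposure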
Kir21 inh – inhibitors of mouse Kir2.1 inward-rectifier potassium channel; B-score at 10 µM; actives 0.85% (n = 310,000); HEK293-Kir2.1, FluxOR thallium flux fluorescence; stronger effect = lower value; AID 1672; P35561;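 active = fluorescence ratio B-score at or below minus 3 SD of library scores, with starting-brightness B-score within 2 SD, cut at about -4.2 in these data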;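 also: channel flux triggered by added potassium and thallium sulfate stimulus; B-score of peak minus minimum fluorescence over baseline after thallium stimulus; more negative B-score means stronger Kir2.1 block with less thallium influx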
KCNK9 block – human KCNK9 channel inhibition | HEK293 KCNK9, FluxOR thallium flux fluorescence; stronger effect = lower value | B-score at 10 µM | actives 1.2% (n = 310,000) | AID 488922;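 active = ratio B-score over 3 SD below the library mean, with starting fluorescence within 5 SD of its mean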;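 also: negative B-score means less thallium flux so channel inhibition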
Target sequence (Q9NPC2 whole entry, looked up): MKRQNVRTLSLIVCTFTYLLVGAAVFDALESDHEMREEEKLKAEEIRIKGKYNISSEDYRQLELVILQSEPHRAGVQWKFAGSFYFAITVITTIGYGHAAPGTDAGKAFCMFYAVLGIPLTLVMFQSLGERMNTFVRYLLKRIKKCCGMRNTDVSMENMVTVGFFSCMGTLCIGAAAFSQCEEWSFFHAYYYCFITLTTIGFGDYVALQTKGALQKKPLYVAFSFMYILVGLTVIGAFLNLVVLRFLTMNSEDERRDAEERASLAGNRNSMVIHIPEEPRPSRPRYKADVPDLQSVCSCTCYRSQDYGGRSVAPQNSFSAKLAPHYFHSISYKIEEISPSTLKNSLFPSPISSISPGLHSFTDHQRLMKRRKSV
KCNK9 block conf – confirmation of human KCNK9 potassium channel inhibitors | shares compounds with KCNK9 block | HEK293 KCNK9 cells, FluxOR thallium flux fluorescence | inhibition, % at 10 µM | actives 43% (n = 4,900) | AID 492992;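 active = thallium signal inhibited by more than 5 SD of the compound-free buffer control wells, on both duplicate plates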
Kir21 sel – mouse Kir2.1 off-target activity of KCNK9 modulators | AID 492993 | inhibition, % at 10 µM | Kir2.1 cells, FluxOR thallium flux fluorescence | actives 4% (n = 4,900) | shares compounds with KCNK9 block;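 active = thallium signal drop more than 5 SD beyond the mean of the no-compound control wells, seen in both duplicate plates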;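 also: signal is fluorescence rise after thallium addition divided by baseline fluorescence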
KCNK9 uninduced – second counter-screen for KCNK9 modulators: effect in non-induced cells; shares compounds with KCNK9 block; non-induced KCNK9-HEK293, FluxOR thallium flux; inhibition, % at 10 µM; actives 40% (n = 4,900);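 active = thallium signal drop beyond 5 SD of the untreated control mean, on both duplicate plates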
KCNK3 confirm – confirmation of human KCNK3 two-pore domain potassium channel inhibitors; ratio percent of control, % at 10 µM; actives 99% (n = 2,400); CHO-KCNK3 thallium flux, FluxOR fluorescence; 0% buffer, 100% carvedilol maximal block; shares compounds with KCNK3 inh;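 active = ratio percent of control, averaged over triplicates, above buffer control mean plus 5 SD, cut at about 64% in these data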;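 also: ratio is the fluorescence rise from min to max over baseline after thallium stimulus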
KCNK3 noninduced – activity in cells without induced KCNK3 expression | actives 40% (n = 2,400) | thallium flux ratio (lower = more inhibition) at 10 µM | AID 651747 | non-induced KCNK3 parental cells, FluxOR thallium flux; stronger effect = lower value | shares compounds with KCNK3 inh;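 active = thallium flux ratio, averaged over three wells, more than 5 SD below the buffer control mean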;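 also: host cells are CHO cells without KCNK3 induction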
Of the large screens only hits and unclear results are named; the others gave an inactive call (follow-up assays come after a bar, where shown).

COc1ccc(-c2nn(-c3ccccc3F)cc2CNCCn2nc(C)cc2C)cc1	none | KCNK9 block conf inactive | Kir21 sel inactive | KCNK9 uninduced inactive
COC(=O)c1cc(COc2ccc3oc(C)c(C(=O)OC(C)C)c3c2)c(C)o1	KCNK9 block -10.2 | KCNK9 block conf inactive | Kir21 sel inactive | KCNK9 uninduced 46.0% | KCNK3 confirm 92.3 | KCNK3 noninduced 0.142
Cc1cccn2c(=O)c(/C=C(\C#N)C(=O)NCc3ccco3)c(N3CCCCCC3)nc12	none | KCNK9 block conf inactive | Kir21 sel inactive | KCNK9 uninduced inactive
CC(C)C1OC(c2cccc(NC(=O)c3cccs3)c2)OCC1(C)C (centres undefined)	KCNK3 inh -9.5, KCNK9 block -8.5 | KCNK9 block conf 50% | Kir21 sel inactive | KCNK9 uninduced 44% | KCNK3 confirm 114 | KCNK3 noninduced 0.16
CCn1cc(/C=N/N=C2\CCC3C4CCc5cc(O)ccc5C4CC[C@]23C)c(C)n1 (some centres undefined)	none | KCNK9 block conf inactive | Kir21 sel inactive | KCNK9 uninduced inactive
CCOC(=O)NC(N(O)c1cccc(Cl)c1)C(Cl)(Cl)Cl (centres undefined)	KCNK3 inh -12.4, KCNK9 block -12.7 | KCNK9 block conf 53.5% | Kir21 sel inactive | KCNK9 uninduced 28.5% | KCNK3 confirm 112.3 | KCNK3 noninduced inactive
CCOC(=O)C(C)Sc1nc(-c2ccco2)cc(C(F)(F)F)c1C#N (centres undefined)	KCNK3 inh -12.1, KCNK9 block -15.7 | KCNK9 block conf 70.5% | Kir21 sel inactive | KCNK9 uninduced 44.0% | KCNK3 confirm 97.7 | KCNK3 noninduced 0.131
C[C@@H]1NS(=O)(=O)[C@H]2C[C@@H]3C=C[C@]2(O3)[C@H]1OC(=O)Nc1ccc(C(F)(F)F)cc1[N+](=O)[O-]	none (no result: KCNQ1 act, hERG rescue, KCNQ1 block, Kir21 inh, KCNK9 block)
COc1ccc(Cn2nnnc2C(c2ccccn2)N2CCN(c3cc(Cl)ccc3C)CC2)cc1 (centres undefined)	KCNK3 inh -9.5, KCNK9 block -11 | KCNK9 block conf 44% | Kir21 sel inactive | KCNK9 uninduced 44% | KCNK3 confirm 101 | KCNK3 noninduced inactive
CN(C(=O)COc1cc(=O)n(C)c2ccccc12)c1cccc(Cl)c1	none
CCn1cc(Br)c(C(=O)Nc2ccc(F)c(Cl)c2)n1	KCNK3 inh -11.3, KCNK9 block -12 | KCNK9 block conf 46.5% | Kir21 sel inactive | KCNK9 uninduced 29.5% | KCNK3 confirm 103.7 | KCNK3 noninduced inactive
CCC1CCCCN1S(=O)(=O)c1ccc(NC(=O)c2cccs2)cc1 (centres undefined)	KCNK3 inh -11, KCNK9 block -8.3 | KCNK9 block conf 52% | Kir21 sel inactive | KCNK9 uninduced 28% | KCNK3 confirm 107 | KCNK3 noninduced inactive
CCN=c1scc(-c2ccco2)n1/N=C/c1ccc(O)cc1	none
CN(Cc1ccco1)C(=O)c1ccc(CNS(=O)(=O)c2ccc3c(c2)C(C)(C)C(=O)N3C)cc1	none
COc1cccc(-c2nn(-c3ccccc3)cc2/C=C\C(=O)c2cccs2)c1	KCNK3 inh -11.5, KCNK9 block -9.47 | KCNK9 block conf 39.0% | Kir21 sel inactive | KCNK9 uninduced 30.5% | KCNK3 confirm 88.7 | KCNK3 noninduced inactive
O=C(Nc1nccs1)C1CCN(S(=O)(=O)c2ccccc2)CC1	none
COc1ccc(-c2noc(COc3ccc(C)c(C)c3)n2)cc1OC	none | KCNK9 block conf inactive | Kir21 sel inactive | KCNK9 uninduced inactive
COc1ccc(OC)c(-c2csc(NC(=O)Cc3ccccc3OC)n2)c1	KCNK3 inh -12.8, KCNK9 block -16 | KCNK9 block conf inactive | Kir21 sel inactive | KCNK9 uninduced 40.0% | KCNK3 confirm 89.3 | KCNK3 noninduced inactive
CCCn1c(/C=C/c2ccccc2)nc2ccccc21	none
CCCOC(=O)c1ccc(NC(=O)c2ccccc2[N+](=O)[O-])cc1	KCNK3 inh -8.8, KCNK9 block -8.2 | KCNK9 block conf 48% | Kir21 sel inactive | KCNK9 uninduced inactive | KCNK3 confirm 105 | KCNK3 noninduced inactive
O=S(=O)(c1ccccc1)N1N=C(c2ccc(Br)cc2)CC1c1ccco1 (centres undefined)	KCNK3 inh -10.1, KCNK9 block -11.1 | KCNK9 block conf 38.0% | Kir21 sel inactive | KCNK9 uninduced 39.0% | KCNK3 confirm 102.7 | KCNK3 noninduced inactive
Cc1ccc(/C=N/N2CCN(Cc3cccc4ccccc34)CC2)o1	none | KCNK9 block conf inactive | Kir21 sel inactive | KCNK9 uninduced inactive
COc1cc(/C=C/C(=O)OCC(=O)N2CCC(Cc3ccccc3)CC2)ccc1O	none | KCNK9 block conf inactive | Kir21 sel inactive | KCNK9 uninduced inactive
CCCC[C@@H]1CNCCN1CCc1cccc2ccccc12	none
Cc1ccc(S(=O)(=O)N2CCN(C3CC(=O)N(CCc4ccccc4)C3=O)CC2)cc1C (centres undefined)	none | KCNK9 block conf inactive | Kir21 sel inactive | KCNK9 uninduced inactive
CCCCOc1ccc2c(C)cc(=O)oc2c1OCCCC	KCNK3 inh -9.4, KCNQ1 block 7, KCNK9 block -25.2 | KCNK9 block conf 76.0% | Kir21 sel inactive | KCNK9 uninduced 36.5% | KCNK3 confirm 118.7 | KCNK3 noninduced 0.135
Cc1ccc(CSCC(=O)Nc2ccccc2C(=O)O)cc1	none
COc1cc2nc(SCc3c(C)noc3C)n(CCC3=CCCCC3)c(=O)c2cc1OC	KCNK3 inh -10.3, KCNK9 block -14 | KCNK9 block conf 28.5% | Kir21 sel 32.0% | KCNK9 uninduced 31.5% | KCNK3 confirm 125.3 | KCNK3 noninduced 0.14
O=C(CSc1cn[nH]n1)Nc1ccccc1C(F)(F)F	none
COCCn1c(SCc2ccc(OC)c(F)c2)nc2ccccc2c1=O	KCNK3 inh -12, KCNK9 block -16 | KCNK9 block conf 79% | Kir21 sel inactive | KCNK9 uninduced 64% | KCNK3 confirm 106 | KCNK3 noninduced inactive
CCCCC[C@H](O)/C=C/[C@H]1CCC(=O)[C@@H]1CCCCCCC(=O)N1CCCCC1CO (some centres undefined)	KCNK9 block -12 | KCNK9 block conf 60% | Kir21 sel inactive | KCNK9 uninduced inactive | KCNK3 confirm 85 | KCNK3 noninduced inactive
Cc1c(C(=O)N(C)Cc2cccc(F)c2)oc2c(Cl)cccc12	KCNK3 inh -10.7, KCNK9 block -13.9 | KCNK9 block conf 47.0% | Kir21 sel inactive | KCNK9 uninduced 49.0% | KCNK3 confirm 104.0 | KCNK3 noninduced inactive
CC1CCc2nc(NC(=O)c3cc(C(C)(C)C)nn3C)sc2C1 (centres undefined)	none
